Reference: ChEMBL document CHEMBL4387744, “Discovery of conolidine derivative DS39201083 as a potent novel analgesic without mu opioid agonist activity” (Bioorg Med Chem Lett, 2019)

Legend:
Mus musculus [1] = test: Analgesic activity in Slc:ddY mouse assessed as inhibition of acetic acid-induced writhings at 30 mg/kg, po relative to control; assay type: functional
Procedure, shortened: (§1)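 Acetic acid-induced writhing in Slc:ddY mice after oral dosing. Read-out is reduction (% inhibition) of writhing behaviour. ED50 calculated from the dose-response curve of analgesic activity at 10, 30 and 100 mpk.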

[2] = Distribution coefficient between 1-octanol and phosphate buffer, logD of the compound in pH 7.4 buffer; assay type: physicochemical; details: 1-octanol/phosphate buffer
Procedure, shortened: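 Log D measured as partitioning between 1-octanol and phosphate-buffered saline at pH 7.4.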

Mus musculus [3] = species on record: Mus musculus; test: Analgesic activity in Slc:ddY mouse assessed as inhibition of acetic acid-induced writhings; assay type: functional; procedure, shortened: as §1
Mus musculus [4] = test: Analgesic activity in Slc:ddY mouse assessed as reduction in sum of the time spent in paw licking or biting responses during phase 1 at 30 mg/kg, po dosed 30 mins before formalin injection by formalin test relative to control; assay type: functional
Procedure, shortened: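 Formalin test in Slc:ddY mice (n = 8). Compound given p.o. at 30 mg/kg; 30 min later 3.5% formalin (20 μL) injected into the hind paw pad. Read-out is the reduction in summed paw licking and biting time over the first 10 min after injection (initial phase).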

Mu-type opioid receptor [5] = biological target: T1, Mu-type opioid receptor (Homo sapiens, UniProt P35372); test: Displacement of [3H]-diprenorphine from MOR (unknown origin); assay type: ADME
Mu-type opioid receptor [6] = biological target: T1, Mu-type opioid receptor; test: Agonist activity at human mu opioid receptor expressed in CHO cells by cAMP assay; assay type: cell-based
Procedure, shortened: (§2)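 Human MOR expressed in CHO cells; cAMP read-out. EC50 derived from the cAMP response.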

Mu-type opioid receptor [7] = biological target: T1, Mu-type opioid receptor; test: Agonist activity at human mu opioid receptor expressed in CHO cells by cAMP assay relative to DAMGO; assay type: cell-based; procedure, shortened: as §2
[8] = AUC in ddY mouse 10 mg/kg, po; assay type: ADME, organism-based; details: in vivo
Procedure, shortened: (§3)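 Plasma pharmacokinetics in ddY mice after a single oral dose of 10 mg/kg, given as a 0.5 w/v% methylcellulose suspension. Reported values are the average of three.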

[9] = Cmax in ddY mouse 10 mg/kg, po; assay type: ADME, organism-based; design: dose 10 mg/kg, route oral; details: in vivo; procedure, shortened: as §3
[10] = Half life in ddY mouse 10 mg/kg, po; assay type: ADME, organism-based; details: in vivo; procedure, shortened: as §3
Mus musculus [11] = test: Analgesic activity in Slc:ddY mouse assessed as inhibition of acetic acid-induced writhings at 3 mg/kg, po relative to control; assay type: functional
Mus musculus [12] = test: Analgesic activity in Slc:ddY mouse assessed as inhibition of acetic acid-induced writhings at 10 mg/kg, po relative to control; assay type: functional; procedure, shortened: as §1

T1 sequence (P35372 whole entry): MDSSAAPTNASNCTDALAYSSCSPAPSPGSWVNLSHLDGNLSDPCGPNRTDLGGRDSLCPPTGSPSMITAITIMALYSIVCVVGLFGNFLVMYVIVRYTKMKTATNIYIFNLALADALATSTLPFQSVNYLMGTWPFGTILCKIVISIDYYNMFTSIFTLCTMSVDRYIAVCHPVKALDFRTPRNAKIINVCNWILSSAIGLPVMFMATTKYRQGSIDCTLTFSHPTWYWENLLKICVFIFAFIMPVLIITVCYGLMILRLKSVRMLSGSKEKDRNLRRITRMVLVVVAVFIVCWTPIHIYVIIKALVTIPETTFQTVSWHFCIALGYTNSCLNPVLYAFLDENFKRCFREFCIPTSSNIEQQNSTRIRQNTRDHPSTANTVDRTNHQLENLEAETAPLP

Compound: C/C=C1/CN2CCC1C(=O)c1[nH]c3cc(OC)ccc3c1C2 (racemic)
- inhibition in vivo at 30 mg/kg (Mus musculus [1]): 31%
- logD [2]: 3.1

Compound: C/C=C1/CN2CCC1C(=O)c1[nH]c3ccc(OC)cc3c1C2 (racemic)
- inhibition in vivo at 30 mg/kg (Mus musculus [1]): 3%
- logD [2]: 3.1

Compound: C/C=C1/CN2CC[C@H]1C(=O)c1[nH]c3ccccc3c1C2.O=S(=O)(O)O
- inhibition in vivo at 30 mg/kg (Mus musculus [1]): 49%
- logD [2]: 2.8
- ED50 (Mus musculus [3]): 32 mg/kg
- inhibition in vivo at 30 mg/kg (Mus musculus [4]): 43%
- IC50 (Mu-type opioid receptor [5]): 70 µM
- EC50 (Mu-type opioid receptor [6]): > 100 µM
- Emax (Mu-type opioid receptor [7]): 13%

Compound: C/C=C1\CN2CCC1C(=O)c1[nH]c3ccccc3c1C2 (racemic)
- inhibition in vivo at 30 mg/kg (Mus musculus [1]): 18%
- logD [2]: 3.3

Compound: CCC1CN2CCC1C(=O)c1[nH]c3ccccc3c1C2 (mixture of isomers)
- inhibition in vivo at 30 mg/kg (Mus musculus [1]): 50%

Compound: C/C=C1/CN2CCC1C(=O)c1c(c3ccccc3n1C)C2 (racemic)
- inhibition in vivo at 30 mg/kg (Mus musculus [1]): 30%
- logD [2]: 3.5

Compound: C/C=C1/CN2CCC1C(=O)c1[nH]c3ccccc3c1C2 (racemic)
- inhibition in vivo at 30 mg/kg (Mus musculus [1]): 49%

Compound: O=C1c2[nH]c3ccccc3c2CN2CCC1CC2
- inhibition in vivo at 30 mg/kg (Mus musculus [1]): 73%
- logD [2]: 1.8
- AUC [8]: 2.26 µM·h
- Cmax [9]: 1160 nM
- half-life [10]: 1.17 h
- ED50 (Mus musculus [3]): 11 mg/kg
- IC50 (Mu-type opioid receptor [5]): > 100 µM
- EC50 (Mu-type opioid receptor [6]): > 100 µM
- Emax (Mu-type opioid receptor [7]): 13%

Compound: CCC12CCN(CC1)Cc1c([nH]c3ccccc13)C2=O.O=S(=O)(O)O
- inhibition in vivo at 30 mg/kg (Mus musculus [1]): 48%
- logD [2]: 3
- AUC [8]: 1.02 µM·h
- Cmax [9]: 710 nM
- half-life [10]: 1.28 h

Compound: CC/C=C1/CN2CCC1C(=O)c1[nH]c3ccccc3c1C2 (racemic)
- inhibition in vivo at 30 mg/kg (Mus musculus [1]): 0%

Compound: CC12CCN(CC1)Cc1c([nH]c3ccccc13)C2=O.O=S(=O)(O)O
- inhibition in vivo at 30 mg/kg (Mus musculus [1]): 90 to 94%
- logD [2]: 2.5
- AUC [8]: 3.21 µM·h
- Cmax [9]: 1250 nM
- half-life [10]: 2.33 h
- ED50 (Mus musculus [3]): 7.8 mg/kg
- inhibition in vivo at 30 mg/kg (Mus musculus [4]): 92%
- IC50 (Mu-type opioid receptor [5]): 71 µM
- EC50 (Mu-type opioid receptor [6]): > 100 µM
- Emax (Mu-type opioid receptor [7]): 12%
- inhibition in vivo at 3 mg/kg (Mus musculus [11]): 23%
- inhibition in vivo at 10 mg/kg (Mus musculus [12]): 52%

Compound: C/C=C1/CN2CCC1C(=O)c1[nH]c3c(OC)cccc3c1C2 (racemic)
- inhibition in vivo at 30 mg/kg (Mus musculus [1]): 34%
- logD [2]: 3.3

Compound: C/C=C1/CN2CCC1C(=O)c1[nH]c3cccc(OC)c3c1C2 (racemic)
- inhibition in vivo at 30 mg/kg (Mus musculus [1]): 42%
- logD [2]: 3.4
